Assay results gathered from unrelated publications.
KDM1A: Lysine-specific histone demethylase 1A (KDM1A, Homo sapiens, UniProt O60341)
TRIM24: Transcription intermediary factor 1-alpha (TRIM24, Homo sapiens, UniProt O15164)
BRD3 BD2: Bromodomain-containing protein 3, BD2 (BRD3, Homo sapiens, UniProt Q15059)
PIK3C2B: Phosphatidylinositol 4-phosphate 3-kinase C2 domain-containing subunit beta (PIK3C2B, Homo sapiens, UniProt O00750)

| SMILES | target | effect on | mode | method | tested at | quantity | value |
| --- | --- | --- | --- | --- | --- | --- | --- |
| CN1CCN(C(=O)[C@H](CCCN[C@@H]2C[C@H]2c2ccc(F)cc2)NC(=O)c2ccc(-n3ccnn3)cc2)CC1 | KDM1A | enzyme activity | inhibitor | – | – | kinact | 0.018 s⁻¹ |
| CC(C)(C)N1C(=O)[C@H]2Cc3c([nH]c4ccccc34)[C@H](c3cccnc3)N2C1=O | cGMP-specific 3',5'-cyclic phosphodiesterase (PDE5A, Homo sapiens, UniProt O76074) | enzyme activity | inhibitor | FP | 50 µM | inhibition | 89% |
| C[S+]([O-])c1ccc(-c2nc(-c3ccncc3)c(-c3ccc(F)cc3)[nH]2)cc1 (stereo not shown) | TRIM24 | thermal stability | – | DSF | 10 µM | ΔTm | 1.4 °C |
| Cc1cc2c(cc1N1C(=O)c3cccc4c(Cl)ccc(c34)C1=O)n(C)c(=O)n2C | BRD3 BD2 | thermal stability | – | DSF | 10 µM | ΔTm | 0.1 °C |
| Cc1ccc(C(=O)Nc2ccc(CN3CCN(C)CC3)c(C(F)(F)F)c2)cc1C#Cc1cnc2cccnn12 | PIK3C2B | enzyme activity | inhibitor | – | 23.5 nM | remaining activity | 90% |
| O=C(c1ccc(F)cc1)N(Cc1ccccc1)C1CCCCC1 | Endothelin-1 receptor (EDNRA, Homo sapiens, UniProt P25101) | cell-free assay | – | – | 10 µM | inhibition | 0% |
| O=C(O)c1ccc(CN2CCC(CN[C@@H]3C[C@H]3c3ccccc3)CC2)cc1 | KDM1A | enzyme activity | inhibitor | – | – | kinact | 0.013 s⁻¹ |
| CC(=O)N[C@H](C(=O)N[C@H](C(=O)N[C@@H](Cc1ccccc1)C(=O)N[C@H](C(=O)N[C@@H](CO)C(=O)N[C@@H](Cc1c[nH]c2ccccc12)C(=O)N[C@@H](CCC(=O)O)C(=O)N[C@@H](CCC(=O)O)C(=O)N[C@@H](Cc1ccc(O)cc1)C(=O)N[C@@H](CC(C)C)C(=O)N[C@@H](CC(=O)O)C(=O)N[C@@H](Cc1c[nH]c2ccccc12)C(=O)N[C@H](C(N)=O)C(C)C)[C@@H](C)O)C(C)C)[C@@H](C)O | Proprotein convertase subtilisin/kexin type 9 (PCSK9, Homo sapiens, UniProt Q8NBP7) | binding | – | SPR | – | kon | 260000 M⁻¹ s⁻¹ |
| COc1cc(Cl)c(C(=O)N[C@@H](CN[C@H]2CC[C@@H](N)CC2)Cc2ccc(C#N)cc2)cc1-c1ccc(CN[C@H](C)c2ccc(C)cc2)o1 | Testis-specific serine/threonine-protein kinase 4 (TSSK4, Homo sapiens, UniProt Q6SA08) | enzyme activity | inhibitor | – | 1 µM | remaining activity | 98% |
| Cc1cnc(Nc2ccc(OCCN3CCCC3)cc2)nc1Nc1cccc(S(=O)(=O)NC(C)(C)C)c1 | BRD3 BD2 | thermal stability | – | DSF | 10 µM | ΔTm | 3.4 °C |
| Nc1ncnc2occ(-c3ccc(NC(=O)Nc4cc(C(F)(F)F)ccc4F)cc3)c12 | PIK3C2B | enzyme activity | inhibitor | – | 20 µM | remaining activity | 99% |
| NS(=O)(=O)c1ccc(Nc2nc(-c3ccc(F)cc3)c3ccccc3n2)cc1 | Bromodomain-containing protein 3, BD1 (BRD3, Homo sapiens, UniProt Q15059) | binding | – | competition with immobilised ligand | 1 µM | remaining binding | 1% |
| Oc1ccc(-c2nc(-c3ccncc3)c(-c3ccc(F)cc3)[nH]2)cc1 | TRIM24 | thermal stability | – | DSF | 10 µM | ΔTm | -0.23 °C |
